# Columns and labels:
# Assay type in all cases: functional
# Staphylococcus aureus = assay: Antibacterial activity against Staphylococcus aureus ATCC 25923 after 20 hrs by broth microdilution method; settings: ATCC 25923, 20 h
# Procedure, shortened: (§1)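 MIC by two-fold dilution series (1/2 to 1/1024) of a 2048 µg/mL DMSO stock in cation-adjusted Müller-Hinton broth. Inoculum from colonies of 24 h Columbia blood agar culture, adjusted to 0.5 McFarland, diluted to 1 × 10^6 CFU/mL and added 1:1 to compound broth. Incubated 37 °C, 20 h. MIC is the lowest concentration with no turbidity or growth button, read by eye. Run in duplicate.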
# Bacillus cereus = assay: Antibacterial activity against Bacillus cereus ATCC 13061 after 20 hrs by broth microdilution method; settings: ATCC 13061, 20 h; procedure, shortened: as §1
# Escherichia coli = assay: Antibacterial activity against Escherichia coli ATCC 25922 after 20 hrs by broth microdilution method; settings: ATCC 25922, 20 h; procedure, shortened: as §1
# Enterobacter cloacae = assay: Antibacterial activity against Enterobacter cloacae ATCC 49141 after 20 hrs by broth microdilution method; settings: ATCC 49141, 20 h; procedure, shortened: as §1
# Acinetobacter baumannii = assay: Antibacterial activity against Acinetobacter baumannii ATCC 19606 after 20 hrs by broth microdilution method; settings: ATCC 19606 = CIP 70.34 = JCM 6841, 20 h; procedure, shortened: as §1
# Pseudomonas aeruginosa = assay: Antibacterial activity against Pseudomonas aeruginosa ATCC 27853 after 20 hrs by broth microdilution method; settings: ATCC 27853, 20 h; procedure, shortened: as §1
# Candida albicans = assay: Antifungal activity against Candida albicans ATCC 90028 after 24 hrs by broth microdilution method; settings: ATCC 90028, 24 h
# Procedure, shortened: (§2)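 Two-fold dilutions (1/2 to 1/1024) of a 2048 µg/mL DMSO stock made in Sabouraud broth. Yeast inoculum from colonies of 24 h Sabouraud dextrose agar culture, 0.5 McFarland, diluted in sterile water to 10^5 CFU/mL and added in equal volume to broth. Incubated 37 °C, 24 h (C. albicans) or 48 h (C. parapsilosis). MIC read by eye as lowest concentration without turbidity or growth button. Run in duplicate.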
# Candida parapsilosis = assay: Antifungal activity against Candida parapsilosis ATCC 22019 after 48 hrs by broth microdilution method; settings: Lodderomyces parapsilosis, ATCC 22019, 48 h; procedure, shortened: as §2
Compound,MIC (Staphylococcus aureus) [µg/mL],MIC (Bacillus cereus) [µg/mL],MIC (Escherichia coli) [µg/mL],MIC (Enterobacter cloacae) [µg/mL],MIC (Acinetobacter baumannii) [µg/mL],MIC (Pseudomonas aeruginosa) [µg/mL],MIC (Candida albicans) [µg/mL],MIC (Candida parapsilosis) [µg/mL]
O=C(NNC(=S)Nc1ccc(OC(F)(F)F)cc1)c1ccc(S(=O)(=O)c2ccccc2)cc1,256,32,128,128,64,64,64,64
COc1cc(-n2c(-c3ccc(S(=O)(=O)c4ccccc4)cc3)n[nH]c2=S)cc(OC)c1OC,128,16,128,128,32,64,64,32
O=C(NNC(=S)Nc1ccc(OC(F)(F)F)cc1)c1ccc(S(=O)(=O)c2ccc(Br)cc2)cc1,512,32,128,128,64,64,64,64
COc1cc(NC(=S)NNC(=O)c2ccc(S(=O)(=O)c3ccccc3)cc2)cc(OC)c1OC,128,16,128,128,32,64,64,64
O=S(=O)(c1ccc(Br)cc1)c1ccc(-c2n[nH]c(=S)n2-c2ccc(OC(F)(F)F)cc2)cc1,512,32,256,256,32,64,128,64
COc1cc(Nc2nnc(-c3ccc(S(=O)(=O)c4ccccc4)cc3)s2)cc(OC)c1OC,512,16,128,128,32,64,64,64
COc1cc(NC(=S)NNC(=O)c2ccc(S(=O)(=O)c3ccc(Br)cc3)cc2)cc(OC)c1OC,128,16,128,128,32,64,64,64
NCC[C@H](O)C(=O)N[C@@H]1C[C@H](N)[C@@H](O[C@H]2O[C@H](CN)[C@@H](O)[C@H](O)[C@H]2O)[C@H](O)[C@H]1O[C@H]1O[C@H](CO)[C@@H](O)[C@H](N)[C@H]1O [AMIKACIN],2,–,2,–,–,2,–,–
OC(Cn1cncn1)(Cn1cncn1)c1ccc(F)cc1F [FLUCONAZOLE],–,–,–,–,–,–,–,2
O=S(=O)(c1ccc(Br)cc1)c1ccc(-c2nnc(Nc3ccc(OC(F)(F)F)cc3)s2)cc1,512,32,128,128,32,64,128,64
O=S(=O)(c1ccccc1)c1ccc(-c2n[nH]c(=S)n2-c2ccc(OC(F)(F)F)cc2)cc1,256,32,128,128,32,64,128,64
COc1cc(-n2c(-c3ccc(S(=O)(=O)c4ccc(Br)cc4)cc3)n[nH]c2=S)cc(OC)c1OC,128,8,128,128,32,64,64,16
O=S(=O)(c1ccccc1)c1ccc(-c2nnc(Nc3ccc(OC(F)(F)F)cc3)s2)cc1,512,32,128,128,32,64,64,64
COc1cc(Nc2nnc(-c3ccc(S(=O)(=O)c4ccc(Br)cc4)cc3)s2)cc(OC)c1OC,512,16,64,128,32,64,64,64
